# Screening results deposited in PubChem BioAssay by several laboratories.
# The list is not random: actives were taken first. Their share in the collection is about 5.1%.
# APP 5'UTR act: activators of APP 5'UTR luciferase reporter, primary screen, SH-SY5Y cells | SH-SY5Y APP 5'UTR luciferase reporter, luminescence; zero percent = DMSO vehicle wells | activation, % at 2 µM | actives 1% (n = 190,000) | AID 1276, 2008;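 active = activation above a set limit, based on mean plus 3 SD of controls, cut at about 140% in these data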
# NF-kB neuron act: activators of NF-kB expression in neurons, primary screen, cell-based, HTS; human neuronal cells, NF-kB reporter expression; stronger effect = higher value; actives 1.6% (n = 190,000); fold change at 12.5 µM; in the data active = fold change above about 3.3
# STAT3 inh: IL-6 driven STAT3 reporter inhibitors, primary screen, U3A cells, luciferase, luminescence, MLSCN library | actives 0.89% (n = 190,000) | inhibition, % at 5.5 µM | AID 862, 2007 | IL-6 STAT3-luciferase reporter; host cell line lacks STAT1;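 active = inhibition above the mean inhibition across all screened compounds plus 3 SD, cut at about 44% in these data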;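 also: 0% = DMSO only wells and 100% = 100 µM nifuroxazide control wells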
# STAT1 blocker: STAT1 signaling inhibitors, primary screen, cell-based, HTS, luciferase reporter; AID 920, 2007; NIH 3T3 STAT1-luciferase reporter, IFN-gamma, luminescence; actives 0.35% (n = 200,000); inhibition, % at 5.5 µM;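 active = inhibition above a set limit, the mean inhibition across all tested compounds plus 3 SD, cut at about 34% in these data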;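 also: 0% = IFN-gamma with DMSO and 100% = IFN-gamma with 300 µM nifuroxazide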
# STAT1 act: STAT1 signaling activators, primary screen, cell-based, HTS, luciferase reporter; activation (% of control), % at 5.5 µM; NIH 3T3 STAT1-luciferase reporter, IFN-gamma, luminescence; 100% = IFN-gamma alone, no compound; AID 932, 2007; actives 2.6% (n = 200,000);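 active = activation above the screen-wide mean activation plus 3 SD, cut at about 130% in these data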;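 also: raw ratio to IFN-gamma control signal so 100% means no change and 0% no light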
# STAT3 activator: IL-6 driven STAT3 reporter potentiators, primary screen, U3A cells, luciferase, luminescence, MLSCN library; actives 0.91% (n = 190,000); AID 871, 2007; activation (% of control), % at 5.6 µM; IL-6 STAT3-luciferase reporter; 100% = signal with IL-6 EC80 alone;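 active = activation above the screen-wide mean of compound activation plus 3 SD, cut at about 130% in these data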;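 also: 0% = background luminescence of wells with medium and substrate only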
#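 Material: STAT3-luciferase reporter U3A cells; Probe or stimulus: IL-6 (33 ng/mL); Incubation: compound pre-incubation 1 h before IL-6, then 6 h stimulation at 37 °C; Technique: luminescence from STAT3-driven luciferase reporter; Evaluation: % activation versus median of IL-6-stimulated wells; Controls: IL-6-only high control.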
# The depositor's hits bear a star; . = not tested or not shown.
SMILES,APP 5'UTR act,NF-kB neuron act,STAT3 inh,STAT1 blocker,STAT1 act,STAT3 activator
CC(=O)NC(=S)Nc1sc2c(c1C(N)=O)CCC(C)C2 (configuration not stated),65.3,3.52*,5.4,-36.6,131.6*,98.2
CCC(=O)Nc1ccc(C(=O)OCc2ccccc2Cl)cc1,45.2,1.6,-9.7,-40.2,137.0*,106.6
Cc1ccc2c(CC(=O)N3CCc4ccccc43)coc2c1,119.4,2.72,-4.3,-41.6,137.8*,112.6
CCOC(=O)c1ccc(/C=C2/C=C(c3ccccc3)N(c3ccc(Cl)c(C(=O)O)c3)C2=O)cc1,-24.2,0.73,-2.0,4.7,95.8,106.0
CC(C)c1ccc(-n2c(-c3ccccc3)c[n+]3c2CCc2ccccc2-3)cc1,-13.2,1.39,79.8*,40.5*,63.0,34.6
O=C(CSc1nnc2ccccn12)N1CCc2ccccc21,104.6,2.44,-12.7,-36.1,134.6*,113.1
O=C(N/N=C/c1ccc(Br)s1)c1c[nH]c2ccccc12,64.1,1.22,-14.1,-43.0,137.7*,114.3
Cn1ccnc1SCC(=O)Nc1nc2ccccc2s1,26.5,0.88,19.6,-38.9,134.3*,89.5
COc1ccc(C(=O)/C=C/c2cn(CN3CCN(C)CC3)c3ccccc23)cc1,52.2,6.45*,19.9,-13.6,112.6,86.7
O=C(Nc1nccs1)c1ccc(-c2ccc(Cl)cc2)o1,133.2,6.11*,15.9,-40.9,137.7*,90.1
O=[N+]([O-])c1ccc(Oc2ccc(C(F)(F)F)cn2)cc1,-7.8,1.42,10.1,-47.7,141.7*,95.1
Cc1ccc2oc(-c3cccc(N)c3)nc2c1,158.4*,8.86*,27.4,8.2,91.7,84.2
O=C(CN1C(=O)S/C(=C\C=C\c2ccccc2)C1=O)Nc1cccc(O)c1,15.9,3.41*,-7.2,-33.4,130.1*,109.1
CC(=O)Nc1ccc(-c2csc(NCc3ccco3)n2)cc1,116.0,3.69*,-5.7,-45.9,137.1*,108.0
CC(C)C(=O)Nc1ccc(-c2csc(-c3ccccc3)n2)cc1,133.2,1.77,11.1,-46.2,141.6*,100.2
CCOC(=O)c1sc(NC(=O)c2cncc(Br)c2)nc1C,5.8,2.47,-10.3,-29.7,125.8,110.5
COC(=O)c1c(C)nc(C)c(C(=O)OC)c1-c1ccc(OC)c(OC)c1,-9.9,1.09,11.5,-7.5,106.7,94.6
CCOC(=O)c1cc(-c2ccc3c(c2)OCCO3)n[nH]1,113.0,4.48*,18.7,-4.8,102.6,85.9
COc1cc2c(C)nc3c(cnn3-c3ccccc3)c2cc1OC,78.9,.,5.5,-47.4,144.1*,100.6
O=C(O)c1ccc2c3c(cccc13)C(=O)N(c1ccccc1)C2=O,0.1,0.94,-27.7,0.7,99.0,130.4
CCOc1ccccc1C(=O)NC(C(=O)Nc1cccc(S(N)(=O)=O)c1)C(C)C (configuration not stated),5.7,1.04,-1.0,7.0,91.8,109.0
O=C(CSc1ccccn1)N1CCc2ccccc21,50.7,3.52*,21.1,-34.4,132.6*,88.4
O=c1[nH]c2ccccc2nc1C(F)(F)C(F)F,20.4,0.97,6.5,-41.3,137.5*,98.0
CCOC(=O)N1CCN(C(=O)c2ccc(SC)cc2OC)CC1,1.1,1.05,12.0,-0.6,98.7,95.5
CC(C)CC(=O)NC(=S)Nc1sc2c(c1C(N)=O)CCC2,55.0,1.47,-0.9,-51.4,143.7*,104.9
SMILES,APP 5'UTR act,NF-kB neuron act,STAT3 inh,STAT1 blocker,STAT1 act,STAT3 activator
CS(=O)(=O)Nc1ccccc1C(=O)Nc1ccc2c(c1)OCCO2,26.9,1.03,9.3,5.0,95.4,95.8
O=C(Nc1nc(COc2ccccc2)cs1)c1ccccc1F,17.0,1.61,24.8,0.8,99.3,81.8
CCOc1ccc(-n2cc(-c3ccc(OC)c(OC)c3)[nH]c2=S)cc1,12.4,1,19.8,8.1,91.3,89.3
O=C(Nc1cccnc1)c1ccc(-c2ccccc2)cc1,109.9,3.95*,24.0,-13.2,111.9,85.2
CCOc1cc(CNn2cn[nH]c2=S)cc(Cl)c1OCc1ccccc1F,31.0,1.2,7.4,-0.9,100.8,92.6
C=CCOc1cccc(NC(=O)c2ccccc2SC)c1,-1.8,1.29,11.0,-0.8,101.3,92.4
CC(C)C(=O)Nc1ccc(NC(=O)c2ccccc2Cl)nc1,32.9,1.91,-10.2,-35.8,132.4*,110.6
CCOC(=O)C1(CC2CC2)CCN(S(=O)(=O)/C=C/c2ccccc2)CC1,33.8,0.96,-1.5,-5.2,102.9,107.6
O=C(c1ccc(S(=O)(=O)N2CCCCC2)cc1)N1CCN(CCN2C(=O)c3cccc4cccc(c34)C2=O)CC1,-11.4,1.06,24.9,-5.0,102.2,81.9
N#C/C(=C\C=C\c1ccccc1)C(=O)NCc1cccnc1,-1.1,1.62,6.5,16.4,83.4,98.2
C/C(=N\NC(=O)c1nc2ccccn2c1C)c1ccco1,-2.9,0.97,1.8,-39.4,136.2*,101.8
COC(=O)/C(=N/Nc1ccccc1C)Sc1nnc(C(O)c2ccccc2)n1-c1ccccc1 (configuration not stated),-17.0,0.96,5.1,5.6,95.1,95.9
CCn1c2c(c(=N)c3c1CCC3)CCC2,2.0,0.91,9.1,-4.2,103.7,95.4
Cc1cccc(-c2nc(=S)c3c(o2)CCCC3)c1,117.6,2.7,-13.8,-42.3,139.0*,112.7
O=C(NNC(=O)[C@@H]1CCCC[C@@H]1C(=O)O)c1cccs1,33.3,1.54,-1.8,-15.0,113.9,102.3
Fc1ccc(-n2nnc(-c3nccs3)n2)cc1,147.9*,4.71*,.,-6.3,107.3,.
c1ccc2c(COn3nnc4ccccc43)cccc2c1,109.6,3.37*,2.6,-30.6,128.2,99.1
O=C(Nc1nc(-c2ccccn2)cs1)c1ccc2c(c1)OCCO2,109.6,2.73,.,-35.2,130.6*,.
COc1ccc(C2C(C(=O)Nc3cc(OC)c(OC)c(OC)c3)c3ccccc3C(=O)N2C)cc1OC (configuration not stated),-7.1,0.97,14.4,6.0,93.4,90.9
CCn1cc(C(=O)Nc2cccc(C)c2)c(=O)c2ccc(C)nc21,-4.2,1.13,17.6,-10.5,107.6,91.4
CN(NC1CC(=O)N(c2ccccc2)C1=O)c1ccccc1 (configuration not stated),9.0,1.03,0.4,6.4,94.2,95.5
Cc1ccc(O)c(C(=O)/C=C/c2ccc3c(c2)OCCO3)c1,23.2,2.03,22.0,10.2,90.6,87.6
O=C(Oc1ccc2ccccc2c1Br)N1CCCCCC1,172.4*,2.44,0.8,-38.2,134.8*,99.6
